Our source for the Activity and fold change (FC) values is ChEMBL document CHEMBL4304816, “A Novel Biphenyl-based Chemotype of Retinoid X Receptor Ligands Enables Subtype and Heterodimer Preferences” (ACS Med Chem Lett, 2019).

What all share (type): cell-based
For assay [1], the target named is T1, Retinoic acid receptor RXR-gamma (Homo sapiens) (UniProt P48443).
T1 sequence (whole entry): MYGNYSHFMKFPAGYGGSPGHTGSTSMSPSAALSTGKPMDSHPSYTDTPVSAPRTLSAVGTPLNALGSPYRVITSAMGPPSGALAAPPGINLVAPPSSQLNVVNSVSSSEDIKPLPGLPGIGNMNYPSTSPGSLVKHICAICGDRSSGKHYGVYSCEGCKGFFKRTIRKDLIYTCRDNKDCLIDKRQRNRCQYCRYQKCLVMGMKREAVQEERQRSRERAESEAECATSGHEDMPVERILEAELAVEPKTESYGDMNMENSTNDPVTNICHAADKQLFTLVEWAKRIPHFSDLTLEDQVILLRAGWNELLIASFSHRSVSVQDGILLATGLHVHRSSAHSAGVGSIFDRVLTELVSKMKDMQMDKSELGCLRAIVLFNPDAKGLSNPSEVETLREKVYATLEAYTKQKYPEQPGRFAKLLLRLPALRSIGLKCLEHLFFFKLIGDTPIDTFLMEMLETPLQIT
As to the kind of experiment: Agonist activity at Gal4-LBD fused RXRgamma (unknown origin) expressed in HEK293T cells at 0.1 to 3 uM after 14 to 16 hrs in presence of RXR antagonist HX531 by dual-Glo luciferase reporter gene assay. On the technique in general: Reporter assays use an easily measured gene product as a stand-in for the process of interest.

The target of assay [2] is T2, Retinoic acid receptor RXR-beta (Homo sapiens) (UniProt P28702).
T2 sequence (whole entry): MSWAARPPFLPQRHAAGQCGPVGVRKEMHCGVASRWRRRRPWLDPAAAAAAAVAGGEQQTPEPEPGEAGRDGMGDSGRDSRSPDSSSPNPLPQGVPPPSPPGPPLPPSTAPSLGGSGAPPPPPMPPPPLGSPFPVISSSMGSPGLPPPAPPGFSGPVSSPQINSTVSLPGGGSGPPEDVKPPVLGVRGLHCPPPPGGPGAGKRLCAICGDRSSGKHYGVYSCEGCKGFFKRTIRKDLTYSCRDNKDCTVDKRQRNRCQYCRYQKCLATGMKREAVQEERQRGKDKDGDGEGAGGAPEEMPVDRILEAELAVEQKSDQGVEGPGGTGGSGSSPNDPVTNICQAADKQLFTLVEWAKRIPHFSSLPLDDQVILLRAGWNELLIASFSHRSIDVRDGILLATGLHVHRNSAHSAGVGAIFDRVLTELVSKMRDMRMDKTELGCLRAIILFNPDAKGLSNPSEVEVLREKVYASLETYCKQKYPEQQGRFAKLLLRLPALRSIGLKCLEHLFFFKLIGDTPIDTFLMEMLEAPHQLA
As to the kind of experiment: Agonist activity at Gal4-LBD fused RXRbeta (unknown origin) expressed in HEK293T cells at 0.1 to 3 uM after 14 to 16 hrs in presence of RXR antagonist HX531 by dual-Glo luciferase reporter gene assay.

The target in assay [3] is T3, Peroxisome proliferator-activated receptor alpha (Homo sapiens) (UniProt Q07869).
T3 sequence (whole entry): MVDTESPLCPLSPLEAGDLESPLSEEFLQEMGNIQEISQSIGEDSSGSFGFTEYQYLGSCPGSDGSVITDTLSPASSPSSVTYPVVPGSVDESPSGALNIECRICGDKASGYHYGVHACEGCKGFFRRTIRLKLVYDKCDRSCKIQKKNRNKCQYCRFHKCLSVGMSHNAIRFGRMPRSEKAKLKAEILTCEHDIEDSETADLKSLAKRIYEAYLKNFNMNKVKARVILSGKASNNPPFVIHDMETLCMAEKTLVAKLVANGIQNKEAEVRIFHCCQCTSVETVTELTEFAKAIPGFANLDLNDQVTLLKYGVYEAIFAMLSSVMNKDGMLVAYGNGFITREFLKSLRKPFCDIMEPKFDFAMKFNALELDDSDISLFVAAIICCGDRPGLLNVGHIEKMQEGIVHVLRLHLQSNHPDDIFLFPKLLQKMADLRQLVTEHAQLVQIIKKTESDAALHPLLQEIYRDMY
Put plainly: Agonist activity at Gal4-LBD fused PPARalpha (unknown origin) expressed in HEK293T cells at 20 uM after 14 to 16 hrs by dual-Glo luciferase assay. An outline of the steps: (§1)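 Gal4-hybrid reporter gene selectivity panel of related nuclear receptors (PPARα/β/γ, RARα/β/γ) in HEK293T cells. Activity is read as mean fold activation versus 0.1% DMSO vehicle, n ≥ 2.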

For assay [4], the target named is T4, Retinoic acid receptor alpha (Homo sapiens) (UniProt P10276).
T4 sequence (whole entry): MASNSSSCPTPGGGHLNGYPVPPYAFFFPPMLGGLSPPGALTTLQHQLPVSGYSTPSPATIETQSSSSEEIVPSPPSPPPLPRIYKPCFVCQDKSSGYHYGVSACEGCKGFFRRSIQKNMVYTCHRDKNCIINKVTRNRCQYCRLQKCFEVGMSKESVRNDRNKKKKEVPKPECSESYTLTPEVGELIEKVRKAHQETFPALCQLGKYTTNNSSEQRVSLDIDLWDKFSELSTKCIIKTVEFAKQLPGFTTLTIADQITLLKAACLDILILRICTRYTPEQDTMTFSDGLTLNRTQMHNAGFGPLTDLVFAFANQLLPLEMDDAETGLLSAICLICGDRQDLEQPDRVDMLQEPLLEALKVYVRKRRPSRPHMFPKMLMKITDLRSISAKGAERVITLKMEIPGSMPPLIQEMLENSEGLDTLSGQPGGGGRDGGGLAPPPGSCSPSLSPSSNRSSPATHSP
Put plainly: Agonist activity at Gal4-LBD fused RARalpha (unknown origin) expressed in HEK293T cells at 20 uM after 14 to 16 hrs by dual-Glo luciferase assay. The procedure, abridged:
as §1

The target of assay [5] is T5, Retinoic acid receptor RXR-alpha (Homo sapiens) (UniProt P19793).
T5 sequence (whole entry): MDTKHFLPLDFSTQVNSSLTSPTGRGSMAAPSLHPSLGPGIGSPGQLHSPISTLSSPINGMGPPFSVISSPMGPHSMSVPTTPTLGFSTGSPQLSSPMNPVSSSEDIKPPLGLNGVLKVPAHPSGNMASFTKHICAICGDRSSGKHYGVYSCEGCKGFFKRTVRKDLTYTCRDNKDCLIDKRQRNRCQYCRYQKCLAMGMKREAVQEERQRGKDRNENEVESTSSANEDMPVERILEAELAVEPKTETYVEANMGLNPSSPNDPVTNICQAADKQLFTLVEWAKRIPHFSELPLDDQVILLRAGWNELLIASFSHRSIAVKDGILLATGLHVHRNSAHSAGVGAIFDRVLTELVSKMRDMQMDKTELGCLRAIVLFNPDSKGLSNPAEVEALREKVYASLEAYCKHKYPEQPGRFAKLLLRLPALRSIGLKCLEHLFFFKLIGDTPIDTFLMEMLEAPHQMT
As to the kind of experiment: Agonist activity at Gal4-LBD fused RXRalpha (unknown origin) expressed in HEK293T cells at 10 uM after 14 to 16 hrs by dual-Glo luciferase assay.

Assay [6] concerns the target T2, Retinoic acid receptor RXR-beta (Homo sapiens). Put plainly: Agonist activity at Gal4-LBD fused RXRbeta (unknown origin) expressed in HEK293T cells assessed as fold activation at 10 uM after 14 to 16 hrs by dual-Glo luciferase assay relative to untreated control. An outline of the steps:
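Gal4-hybrid RXRα/β/γ reporter gene assays in HEK293T cells. Fold activation is the maximal fold activation versus 0.1% DMSO.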

Active and inactive are the calls of the source. The calls are words filed in the database; no cut-off is given here.

`Cc1cc(-c2cc(C(F)(F)F)cc(C(F)(F)F)c2)ccc1CC(=O)O`: the result in assay [1] and in assay [2] was inactive.
`Cc1cc(-c2ccc(C(=O)O)cc2)cc(C(C)(C)C)c1`: the result in assay [3] and in assay [4] was Active.
`Cc1cc(-c2cc(C(C)(C)C)cc(C(C)(C)C)c2)ccc1C(=O)O`: in assay [5], the result was inactive. Also, the fold change (FC) in assay [6] amounted to 31.
